This is an account of results in PubChem BioAssay AID588703 (Broad Institute, 2011).

Molecules are shown by their SMILES. The source made the active and inactive calls. How the calls were made is not given here.

System in the first assay: not listed separately
Put plainly: HMLE_shTWIST cancer stem cell-like viability inhibition, dose response, CellTiter-Glo luminescence, dry powder (AID 588703). As to conditions: HMLE_shTWIST viability, CellTiter-Glo luminescence, 72 h. The gist of the method: (§1)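 Material – HMLE_shTWIST EMT-induced stable cell line · Input – 1000 cells per well · Times – 72 h compound exposure, dosing 24 h post-seeding · Medium – serum-free screening medium · Benchmarks – DMSO-only wells · Signal – CellTiter-Glo luminescence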
On to `O=C(COc1ccc(Cl)cc1Cl)N/N=C/c1cnc[nH]1`, for which the result was inactive.

The test system of another assay is HMLE_shTWIST viability, CellTiter-Glo luminescence, 72 h. The assay is described as above.
Details: not given
The gist of the method:
as §1
For `O=C(N/N=C/c1ccc[nH]1)c1cc2ccccc2o1`, the AC50 is 180 nM. For the compound `Cc1cc(Cl)ccc1OCC(=O)N/N=C/c1ccc[nH]1`, the AC50 was 1600 nM.

For `O=C(COc1ccc(Cl)cc1Cl)N/N=C/c1ccc[nH]1`, the AC50 is 2210 nM. Same read-out and setting: the figure for `O=C(COc1cc(Cl)ccc1Cl)N/N=C/c1ccc[nH]1` is 920 nM; for `O=C(COc1c(Cl)cc(Cl)cc1Cl)N/N=C/c1ccc[nH]1` it is 110 nM. In the case of `CC(C)(C)c1ccc2c(c1)OC(C(=O)N/N=C/c1ccc[nH]1)CO2` (configuration not stated), the AC50 was 2890 nM.
